This passage reports activity change, negative = activation results from PubChem BioAssay AID493187 (Sanford-Burnham Center for Chemical Genomics, 2011).

Among all 340,000 compounds or so, about 190 (0.056%) were called active.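 How the source made its calls: active means activation of 40% or more at 20 µM, a change of -40% or lower; inactive means the rest.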 This excerpt belongs to a sample that is enriched for actives.

Chain of Hexokinase HKDC1 (Homo sapiens) (Q2TB90 whole entry, looked up): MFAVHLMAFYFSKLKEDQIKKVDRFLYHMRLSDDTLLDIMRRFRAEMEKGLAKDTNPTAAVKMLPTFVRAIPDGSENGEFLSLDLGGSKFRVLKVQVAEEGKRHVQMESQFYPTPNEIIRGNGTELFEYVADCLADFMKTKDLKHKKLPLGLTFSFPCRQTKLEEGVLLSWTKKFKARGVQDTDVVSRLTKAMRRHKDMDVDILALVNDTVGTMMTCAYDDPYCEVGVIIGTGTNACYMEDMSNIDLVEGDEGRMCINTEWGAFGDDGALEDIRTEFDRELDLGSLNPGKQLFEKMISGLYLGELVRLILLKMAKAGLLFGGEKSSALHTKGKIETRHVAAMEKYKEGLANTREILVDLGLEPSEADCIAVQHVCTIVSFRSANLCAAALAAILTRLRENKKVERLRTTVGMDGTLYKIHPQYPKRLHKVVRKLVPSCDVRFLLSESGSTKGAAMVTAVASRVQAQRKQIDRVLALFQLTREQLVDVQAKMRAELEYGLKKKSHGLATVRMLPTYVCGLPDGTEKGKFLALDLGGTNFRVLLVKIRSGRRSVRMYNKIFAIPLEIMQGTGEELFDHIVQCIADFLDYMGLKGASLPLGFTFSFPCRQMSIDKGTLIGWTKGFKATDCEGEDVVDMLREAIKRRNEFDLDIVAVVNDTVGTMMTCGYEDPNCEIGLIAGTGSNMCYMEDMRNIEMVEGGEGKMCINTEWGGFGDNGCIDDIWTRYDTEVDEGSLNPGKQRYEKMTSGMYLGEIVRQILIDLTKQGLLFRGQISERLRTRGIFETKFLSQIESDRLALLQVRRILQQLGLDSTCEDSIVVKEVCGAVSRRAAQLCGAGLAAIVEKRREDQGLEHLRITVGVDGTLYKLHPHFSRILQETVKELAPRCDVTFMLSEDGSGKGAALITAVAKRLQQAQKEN

This experiment addresses Hexokinase HKDC1 (Homo sapiens) (UniProt Q2TB90). In words: enhancers of human HKDC1 enzyme activity – biochemical, fluorescence, uHTS, primary screen (AID 493187). Particulars: recombinant HKDC1, G6PDH/diaphorase resazurin fluorescence; at 20 µM; active compounds read low. Put shortly: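 system = in-house human HKDC1 enzyme, G6PDH and diaphorase coupling enzymes | amount = HKDC1 5 µg/mL | measured by = resorufin fluorescence from 100 µM resazurin, NADP 1 mM, Ex 525/Em 613 nm | times = enzyme reaction 90 min, room temperature, in dark | doses = single compound dose of 20 µM, 1% DMSO final | medium = Tris/MgCl2 buffer, pH 8.0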
Regarding `CC(=O)OC1C2(CC3N4C(=O)C5(CO)SSC4(CC31O)C(=O)N5C)OC(C)C(C)(C)C2=O` (stereo unspecified), the activity change, negative = activation is -42.1% (active).
